# ChEMBL document CHEMBL5653624 (Biochem Pharmacol, 2016)
# Activity calls are given as the source filed them. The rule behind the calls is not given here.
# Assays:
# [1] = system: Lung; experiment: Antiinflammatory activity in C57bl/6 mouse precision-cut lung slices assessed as effect on LPS/IFNgamma-induced HDAC2 expression at 1 to 10 uM preincubated for 20 hrs followed by LPS/IFNgamma stimulation and measured after 4 hrs by Western blot analysis; assay type: functional, tissue-based; details: dose 1-10 µM, time 24.0 hrs
# [2] = target: Histone deacetylase 2 (Mus musculus) (UniProt P70288); experiment: Effect on HDAC2 nuclear localization in LPS/IFNgamma-stimulated mouse RAW264.7 cells preincubated for 20 hrs followed by LPS/IFNgamma stimulation and measured after 1 hr by Hoechst staining based confocal laser scanning microscopy; assay type: cell-based
# Sequence of Histone deacetylase 2 (Mus musculus) (P70288 whole entry): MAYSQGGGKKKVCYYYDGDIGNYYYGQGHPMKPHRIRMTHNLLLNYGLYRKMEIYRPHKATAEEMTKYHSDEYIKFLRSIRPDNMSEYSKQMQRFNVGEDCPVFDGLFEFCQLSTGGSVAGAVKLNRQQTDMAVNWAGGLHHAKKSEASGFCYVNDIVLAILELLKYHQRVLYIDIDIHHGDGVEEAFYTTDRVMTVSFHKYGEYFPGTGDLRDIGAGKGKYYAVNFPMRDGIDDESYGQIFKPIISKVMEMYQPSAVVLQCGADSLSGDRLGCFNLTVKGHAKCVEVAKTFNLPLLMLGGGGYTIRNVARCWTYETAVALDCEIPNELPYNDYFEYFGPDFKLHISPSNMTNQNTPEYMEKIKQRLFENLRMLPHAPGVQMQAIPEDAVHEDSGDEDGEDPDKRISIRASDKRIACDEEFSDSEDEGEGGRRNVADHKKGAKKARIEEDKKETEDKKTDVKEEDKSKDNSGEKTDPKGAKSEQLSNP
# Method in brief: (§1)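 RAW 264.7 cells at 20,000 cells/cm2 received 1 μM RGFP966 for 20 h, then 1 h LPS/IFNγ. Fixed in 4% formaldehyde, permeabilized with 0.25% Triton X-100, blocked with 5% BSA. Primary antibodies 2 h at 4 °C, AlexaFluor secondaries 1 h, Hoechst nuclear stain. Confocal imaging at 630×; 4 independent experiments.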
# [3] = system: HASMC; experiment: Antiinflammatory activity in HASMC cells assessed as effect on LPS/IFNgamma-induced IL-12b gene expression at 2 uM […] and measured after 4 hrs by RT-qPCR analysis; assay type: functional, cell-based; details: Homo sapiens
# Method in brief: (§2)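 HBE cells (passage 73–103) or immortalized hASM cells (2–3 donors, passage 27–35), serum-starved. Then 2 μM RGFP966 for 20 h, with LPS/IFNγ for the last 4 h. Total RNA isolated; RT-qPCR by 2−ΔΔCt, fold change versus LPS/IFNγ control. Mean ± SD of 3–5 independent experiments.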
# [4] = system: Lung; experiment: Antiinflammatory activity in C57bl/6 mouse precision-cut lung slices assessed as upregulation of LPS/IFNgamma-induced IkappaBalpha expression at 1 to 10 uM preincubated for 20 hrs followed by LPS/IFNgamma stimulation and measured after 4 hrs by Western blot analysis; assay type: functional, tissue-based; details: dose 1-10 µM, time 24.0 hrs
# [5] = system: HBE; experiment: Antiinflammatory activity in HBE cells assessed as up regulation of LPS/IFNgamma-induced IL-6 gene expression at 2 uM […] by RT-qPCR analysis; assay type: functional, cell-based; details: Homo sapiens; method in brief: as §2
# [6] = system: RAW264.7; experiment: Antiinflammatory activity in mouse RAW264.7 cells assessed as effect on LPS/IFNgamma-induced IL-10 gene expression at 1 uM preincubated for 20 hrs followed by LPS/IFNgamma stimulation and measured after 4 hrs by RT-qPCR analysis; assay type: functional, cell-based; details: time 24.0 hrs
# Method in brief: (§3)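 RAW 264.7 macrophages in DMEM/10% FBS received 1 μM RGFP966 for 20 h, with LPS/IFNγ for the last 4 h. Washed with cold DPBS, total RNA isolated, integrity checked by 28S/18S. RT-qPCR by comparative Ct (2−ΔΔCt), fold change versus LPS/IFNγ control. Mean ± SD of 3–5 independent experiments.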
# [7] = system: RAW264.7; experiment: Antiinflammatory activity in mouse RAW264.7 cells assessed as effect on LPS/IFNgamma-induced iNOS gene expression at 1 uM preincubated for 20 hrs followed by LPS/IFNgamma stimulation and measured after 4 hrs by RT-qPCR analysis; assay type: functional, cell-based; details: time 24.0 hrs; method in brief: as §3
# [8] = system: RAW264.7; experiment: Antiinflammatory activity in LPS/IFNgamma-stimulated mouse RAW264.7 cells assessed as effect on HDAC3 mRNA expression preincubated for 20 hrs followed by LPS/IFNgamma stimulation and measured after 4 hrs by RT-qPCR analysis; assay type: functional, cell-based; details: time 24.0 hrs
# [9] = system: RAW264.7; experiment: Antiinflammatory activity in mouse RAW264.7 cells assessed as down regulation of LPS/IFNgamma-induced IL-12b gene expression at 1 uM preincubated for 20 hrs followed by LPS/IFNgamma stimulation and measured after 4 hrs by RT-qPCR analysis; assay type: functional, cell-based; details: time 24.0 hrs; method in brief: as §3
# [10] = system: HASMC; experiment: Antiinflammatory activity in HASMC cells assessed as effect on LPS/IFNgamma-induced TNFalpha gene expression at 2 uM […] and measured after 4 hrs by RT-qPCR analysis; assay type: functional, cell-based; details: Homo sapiens; method in brief: as §2
# [11] = system: HASMC; experiment: Antiinflammatory activity in HASMC cells assessed as effect on LPS/IFNgamma-induced iNOS gene expression at 2 uM […] and measured after 4 hrs by RT-qPCR analysis; assay type: functional, cell-based; details: Homo sapiens; method in brief: as §2
# [12] = system: RAW264.7; experiment: Antiinflammatory activity in LPS/IFNgamma-stimulated mouse RAW264.7 cells assessed as reduction in HDAC2 expression preincubated for 20 hrs followed by LPS/IFNgamma stimulation and measured after 4 hrs by Western blot analysis; assay type: functional, cell-based; details: time 24.0 hrs
# Method in brief: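 RAW 264.7 cells were LPS/IFNγ-stimulated after inhibitor exposure, then lysed in Hepes/Triton buffer containing DTT, butyrate and protease inhibitors, freeze-thawed and cleared. Immunoblot with milk blocking and overnight primary antibody at 4 °C. Densitometry normalized to β-actin, LPS/IFNγ control set at 100%. Mean ± SD of 4 independent experiments.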
# [13] = system: Lung; experiment: Antiinflammatory activity in C57bl/6 mouse precision-cut lung slices assessed as effect on LPS/IFNgamma-induced HDAC3 expression at 1 to 10 uM preincubated for 20 hrs followed by LPS/IFNgamma stimulation and measured after 4 hrs by Western blot analysis; assay type: functional, tissue-based; details: dose 1-10 µM, time 24.0 hrs
# [14] = system: Lung; experiment: Antiinflammatory activity in C57bl/6 mouse precision-cut lung slices assessed as down regulation of LPS/IFNgamma-induced IL-12b gene expression at 1 to 10 uM preincubated for 20 hrs followed by LPS/IFNgamma stimulation and measured after 4 hrs by RT-qPCR analysis; assay type: functional, tissue-based; details: dose 1-10 µM, time 24.0 hrs
# Method in brief: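 PCLS, 250 μm thick, cut from agarose-filled lungs of male C57bl/6 mice (24–28 g, 8–10 weeks). Three slices per well at 37 °C, 5% CO2. Slices received RGFP966 at 1 and 10 μM final for 20 h, with 10 ng/ml LPS and 10 ng/ml IFNγ stimulation. RNA isolated; RT-qPCR fold change versus LPS/IFNγ control by 2−ΔΔCt. Mean ± SD, n = 3–5.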
# [15] = target: T1, Histone deacetylase 3 (Mus musculus) (UniProt O88895); experiment: Inhibition of HDAC3 in mouse RAW264.7 cells assessed as effect on LPS/IFNgamma-induced IkappaBalpha activation preincubated for 20 hrs followed by LPS/IFNgamma stimulation and measured after 1 hr by Western blot analysis; assay type: cell-based
# T1 sequence (whole entry): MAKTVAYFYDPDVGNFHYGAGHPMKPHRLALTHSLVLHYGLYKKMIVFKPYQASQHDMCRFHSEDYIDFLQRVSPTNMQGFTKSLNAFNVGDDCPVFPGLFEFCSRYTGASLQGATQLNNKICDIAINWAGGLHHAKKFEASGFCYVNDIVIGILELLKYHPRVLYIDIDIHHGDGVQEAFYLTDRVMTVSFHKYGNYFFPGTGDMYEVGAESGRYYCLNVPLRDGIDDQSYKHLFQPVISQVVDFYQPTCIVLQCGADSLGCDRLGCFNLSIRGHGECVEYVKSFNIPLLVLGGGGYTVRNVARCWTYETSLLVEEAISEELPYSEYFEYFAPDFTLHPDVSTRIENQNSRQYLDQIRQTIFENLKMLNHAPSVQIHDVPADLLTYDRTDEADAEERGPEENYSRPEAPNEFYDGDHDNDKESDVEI
# [16] = target: T1, Histone deacetylase 3 (Mus musculus); experiment: Effect on HDAC3 nuclear localization in LPS/IFNgamma-stimulated mouse RAW264.7 cells preincubated for 20 hrs followed by LPS/IFNgamma stimulation and measured after 1 hr by Hoechst staining based confocal laser scanning microscopy; assay type: cell-based; method in brief: as §1
# [17] = system: RAW264.7; experiment: Antiinflammatory activity in LPS/IFNgamma-stimulated mouse RAW264.7 cells assessed as effect on NF-kappaB p65 expression preincubated for 20 hrs followed by LPS/IFNgamma stimulation and measured after 4 hrs by Western blot analysis; assay type: functional, cell-based; details: time 24.0 hrs
smiles,measurement,setting,value
Nc1cc(F)ccc1NC(=O)/C=C/c1cnn(C/C=C/c2ccccc2)c1,Activity,[1],inactive
same,Activity,[2],inactive
same,Activity,[3],inactive
same,Activity,[4],Active
same,Activity,[5],Active
same,Activity,[6],inactive
same,Activity,[7],inactive
same,Activity,[8],inactive
same,Activity,[9],Active
same,Activity,[10],inactive
same,Activity,[11],inactive
same,Activity,[12],Active
same,Activity,[13],inactive
same,Activity,[14],Active
same,inhibition,[15],inactive
same,Activity,[16],inactive
same,Activity,[17],inactive
